Holding throughout (assay type): functional
For test [1], the system named is Klebsiella pneumoniae. Put plainly: Antimicrobial activity against Klebsiella pneumoniae isolate KpKPC expressing multidrug-resistant blaKPC gene assessed as susceptible isolates by disk diffusion method. The essentials:
(§1)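 Fosfomycin disk diffusion with inhibition zone diameters read in mm and interpreted as susceptible, intermediate or resistant. E. coli ATCC 25922 and P. aeruginosa ATCC 27853 run as controls.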

For test [2], the system named is Klebsiella pneumoniae. The test is described as follows: Antimicrobial activity against Klebsiella pneumoniae isolate KpKPC expressing multidrug-resistant blaKPC gene assessed as susceptible isolates by Etest. The gist of the method: (§2)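 Etest of fosfomycin MICs, with MICs rounded up to the next doubling concentration (e.g., 48 to 64 μg/ml). E. coli ATCC 25922 and P. aeruginosa ATCC 27853 included as controls. Isolates categorised as susceptible or resistant.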

Test [3] concerns Klebsiella pneumoniae. The test is described as follows: Antimicrobial activity against Klebsiella pneumoniae isolate KpKPC expressing multidrug-resistant blaKPC gene assessed as resistant isolates by disk diffusion method. The essentials: as §1
Test [4] has as its system Klebsiella pneumoniae. Put plainly: Antimicrobial activity against Klebsiella pneumoniae isolate KpKPC expressing multidrug-resistant blaKPC gene assessed as resistant isolates by Etest. The gist of the method:
as §2

Consider `C[C@@H]1O[C@@H]1P(=O)(O)O` [FOSFOMYCIN], for which the Activity in test [1] was 63.2%; in test [2] it was 61.8%; in test [3], 2.9%; in test [4], 14.7%.

Source of the values: ChEMBL document CHEMBL1212774, “In vitro activity of fosfomycin against blaKPC-containing Klebsiella pneumoniae isolates, including those nonsusceptible to tigecycline and/or colistin” (2010).
